Calls of active or inactive are those of the source.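 The calls were made as follows, unless noted: active = current rise at least 3 SD above the untreated control mean in each of two repeat wells; inactive = the rest.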

Sequence of Potassium voltage-gated channel subfamily KQT member 1 (Homo sapiens) (P51787 whole entry, looked up): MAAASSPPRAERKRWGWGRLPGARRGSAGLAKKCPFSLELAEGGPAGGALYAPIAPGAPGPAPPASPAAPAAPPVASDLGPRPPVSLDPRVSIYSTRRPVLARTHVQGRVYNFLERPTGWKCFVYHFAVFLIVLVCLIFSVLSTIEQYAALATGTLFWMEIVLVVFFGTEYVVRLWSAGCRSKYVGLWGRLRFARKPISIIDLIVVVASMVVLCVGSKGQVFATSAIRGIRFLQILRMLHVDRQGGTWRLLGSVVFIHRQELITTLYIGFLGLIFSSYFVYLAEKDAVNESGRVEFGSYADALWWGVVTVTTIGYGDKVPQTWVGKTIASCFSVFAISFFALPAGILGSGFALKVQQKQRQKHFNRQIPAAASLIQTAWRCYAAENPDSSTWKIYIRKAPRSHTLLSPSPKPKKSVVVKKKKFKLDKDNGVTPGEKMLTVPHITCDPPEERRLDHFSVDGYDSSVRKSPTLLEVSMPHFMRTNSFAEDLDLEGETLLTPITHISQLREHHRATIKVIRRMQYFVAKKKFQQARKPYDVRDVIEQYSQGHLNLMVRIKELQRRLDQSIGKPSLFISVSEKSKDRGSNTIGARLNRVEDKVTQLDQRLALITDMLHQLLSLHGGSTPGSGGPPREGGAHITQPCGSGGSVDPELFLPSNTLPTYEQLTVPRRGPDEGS

The target of the first test is Potassium voltage-gated channel subfamily KQT member 2 (Rattus norvegicus) (UniProt O88943). The experiment in a line: KCNQ2 thallium flux enhancement – KCNQ2-CHO-K1 cells, selectivity assay for KCNQ1 potentiator project (AID 493009;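 active = mean duplicate potentiation above the buffer control mean plus 5 SD of buffer wells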;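 also: assay conditions were tuned for KCNQ1 rather than KCNQ2 modulators; signal is max minus min fluorescence divided by baseline after thallium stimulus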). The settings on record: FluxOR thallium flux fluorescence, at 10 µM; hits give high values, scaled: buffer 0, activator control 100.
Sequence of Potassium voltage-gated channel subfamily KQT member 2 (Rattus norvegicus) (O88943 whole entry, looked up): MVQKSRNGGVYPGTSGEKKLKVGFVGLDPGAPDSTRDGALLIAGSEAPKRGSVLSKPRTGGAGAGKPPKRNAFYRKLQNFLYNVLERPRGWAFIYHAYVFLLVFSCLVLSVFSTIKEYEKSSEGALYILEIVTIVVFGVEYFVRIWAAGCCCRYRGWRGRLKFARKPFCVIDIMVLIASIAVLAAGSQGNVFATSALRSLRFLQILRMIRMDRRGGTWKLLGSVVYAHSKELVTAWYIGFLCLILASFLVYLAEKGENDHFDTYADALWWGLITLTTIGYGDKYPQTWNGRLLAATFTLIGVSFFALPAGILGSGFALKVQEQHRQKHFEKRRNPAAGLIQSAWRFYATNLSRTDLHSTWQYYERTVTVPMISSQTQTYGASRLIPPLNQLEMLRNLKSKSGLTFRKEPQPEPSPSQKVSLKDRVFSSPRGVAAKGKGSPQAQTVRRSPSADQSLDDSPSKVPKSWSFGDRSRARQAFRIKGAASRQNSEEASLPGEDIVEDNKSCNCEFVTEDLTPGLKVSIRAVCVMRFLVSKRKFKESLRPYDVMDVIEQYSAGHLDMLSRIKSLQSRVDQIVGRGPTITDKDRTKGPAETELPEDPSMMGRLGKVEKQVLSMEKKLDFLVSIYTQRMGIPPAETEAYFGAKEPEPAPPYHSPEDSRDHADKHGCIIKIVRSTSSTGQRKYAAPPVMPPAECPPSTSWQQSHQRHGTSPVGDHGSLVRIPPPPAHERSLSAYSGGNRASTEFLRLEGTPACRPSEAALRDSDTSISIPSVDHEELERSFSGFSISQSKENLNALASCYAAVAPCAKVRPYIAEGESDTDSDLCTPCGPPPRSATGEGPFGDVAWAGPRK
As for `CN(CCCNC(=O)CCCOc1cc(=O)n(C)c2ccccc12)Cc1ccccc1`, the outcome was inactive.
In the case of `CN(C)S(=O)(=O)N1CCC(CCCC2CCN(S(=O)(=O)N(C)C)CC2)CC1`, the potentiation is 288% (active).
On the same count and under the same terms, the same measure for `O=C(Nc1ccnn1C1CCN(Cc2cc3ccccc3[nH]2)CC1)C1CCOC1` (stereo unspecified): 180% (active).
On to `CN(C)CCCN(C(=O)CCc1ccccc1)c1nc2ccc(F)cc2s1`, for which the result was inactive.
Turning to `O=C(O)CCCN1C(=O)/C(=C\c2ccc(-c3nc4ccccc4s3)o2)SC1=S`, the outcome was inactive.
In the case of `CCCCCCCCCC[n+]1cccc2c3ccccc3ccc21`, the potentiation is 194% (active).
In the case of `CC(C)NS(=O)(=O)c1ccc(NC(=O)C(C)Oc2ccc(C(=O)c3ccccc3)cc2)cc1` (stereo unspecified), the outcome was inactive.
On the same count and under the same terms, the same measure for `CCCc1nc2oc3c(NCCCN(C)C)ncnc3c2c2c1CCCC2`: “inactive”; for `CCCCN(CC)CCCNC(=O)c1cc2cc3ccc(C)cc3nc2o1`: “inactive”; for `O=C1C=CC(=O)N1CCNc1ncc(C(F)(F)F)cc1Cl`: “inactive”.
`Cc1ccc2c(c1)C1CN(C)CCC1N2C(=S)NC(=O)c1ccc(Br)cc1` (stereo unspecified): the potentiation was 200% (active).
For the compound `Cc1cc(C)c2c(=O)n(CC(=O)Nc3cccc(Cl)c3C)sc2n1`, the result was inactive.
Still for that read-out and setting: with `COc1cc(C2(c3ccc(O)c(OC)c3)C(=O)Nc3c(C)cc(Br)cc32)ccc1O` the entry was “inactive”.
Consider `Cc1nn(-c2cc(C(F)(F)F)ccc2Cl)c2nc(C(Cl)(Cl)Cl)[nH]c(=O)c12`, for which the potentiation was 218% (active).
Take `Cc1ccc(C(=O)O)cc1N=Cc1cc(Br)cc(Br)c1O`: the potentiation is 192% (active).
In the case of `CCN(CC)c1ncnc2sc3c(c12)CCC3`, the outcome was inactive.
Turning to `COc1ccc(NS(=O)(=O)c2ccc3ccccc3c2)c2ncccc12`, the potentiation is 172% (active).
On to `COc1cc(NC(=O)CSc2ncnc3sc4c(c23)CCC(C)C4)c(C(=O)O)cc1OC` (stereo unspecified), for which the potentiation is 506% (active).

Another test deals with Potassium voltage-gated channel subfamily KQT member 1 (Homo sapiens) (UniProt P51787). Briefly: KCNQ1 activators by electrophysiology – IonWorks patch clamp, KCNQ1-CHO cells, orthogonal assay for KCNQ1 potentiator project, confirmation (AID 493184). The note with it: automated patch clamp current, at 10 µM; hits give high values. In short, it runs like this:
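Test system: KCNQ1-expressing CHO cells. Medium: pH 7.4 external bath. Probe or stimulus: voltage step from -90 mV holding to +40 mV, 2,000 ms. Compound: 10 µM final, single point. Detection: automated perforated-patch electrophysiology. Read-out: percent current increase versus pre-compound level. Repeats: two replicates.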
For `CN(CCCNC(=O)CCCOc1cc(=O)n(C)c2ccccc12)Cc1ccccc1`, the outcome was inactive.
Turning to `CN(C)S(=O)(=O)N1CCC(CCCC2CCN(S(=O)(=O)N(C)C)CC2)CC1`, the outcome was inactive.
Still for that read-out and setting: with `O=C(Nc1ccnn1C1CCN(Cc2cc3ccccc3[nH]2)CC1)C1CCOC1` (stereo unspecified) the entry was “inactive”; with `CN(C)CCCN(C(=O)CCc1ccccc1)c1nc2ccc(F)cc2s1`, “inactive”.
In the case of `O=C(O)CCCN1C(=O)/C(=C\c2ccc(-c3nc4ccccc4s3)o2)SC1=S`, the result was inactive.
Same read-out and setting: the same measure for `CCCCCCCCCC[n+]1cccc2c3ccccc3ccc21`: “inactive”.
For `CC(C)NS(=O)(=O)c1ccc(NC(=O)C(C)Oc2ccc(C(=O)c3ccccc3)cc2)cc1` (stereo unspecified), the outcome was inactive.
The same measure, in the same setting: the same measure for `CCCc1nc2oc3c(NCCCN(C)C)ncnc3c2c2c1CCCC2`: “inactive”; for `CCCCN(CC)CCCNC(=O)c1cc2cc3ccc(C)cc3nc2o1`: “inactive”; for `O=C1C=CC(=O)N1CCNc1ncc(C(F)(F)F)cc1Cl`: “inactive”.
Still for that read-out and setting: the same measure for `Cc1ccc2c(c1)C1CN(C)CCC1N2C(=S)NC(=O)c1ccc(Br)cc1` (stereo unspecified): “inactive”; for `Cc1cc(C)c2c(=O)n(CC(=O)Nc3cccc(Cl)c3C)sc2n1`: “inactive”.
On the same count and under the same terms, with `COc1cc(C2(c3ccc(O)c(OC)c3)C(=O)Nc3c(C)cc(Br)cc32)ccc1O` the entry was “inactive”; with `Cc1nn(-c2cc(C(F)(F)F)ccc2Cl)c2nc(C(Cl)(Cl)Cl)[nH]c(=O)c12`, “inactive”; with `Cc1ccc(C(=O)O)cc1N=Cc1cc(Br)cc(Br)c1O`, “inactive”.
For `CCN(CC)c1ncnc2sc3c(c12)CCC3`, the outcome was inactive.
Turning to `COc1ccc(NS(=O)(=O)c2ccc3ccccc3c2)c2ncccc12`, the outcome was inactive.
Same read-out and setting: with `COc1cc(NC(=O)CSc2ncnc3sc4c(c23)CCC(C)C4)c(C(=O)O)cc1OC` (stereo unspecified) the entry was “inactive”.

The values are drawn from PubChem BioAssay.
